The text below walks through data of ChEMBL document CHEMBL1177870, “Multiple toxin production in the cyanobacterium microcystis: isolation of the toxic protease inhibitor cyanopeptolin 1020” (J Nat Prod, 2010).

The source made the active and inactive calls. The calls are words filed in the database; no cut-off is given here.

The nature of series [1]: Inhibition of bovine trypsin. Details: species or system Bos taurus. A digest of the protocol: (§1)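 Fluorogenic kinetic assay. Protease and inhibitor preincubated at RT for 30 min before substrate was added. Read at ex 355/em 480 nm every 30 s for 1 h. Initial rates were taken by linear regression, and fractional activity was the inhibited rate over the uninhibited blank rate.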

The target in series [2] is T1, Prothrombin (Homo sapiens, UniProt P00734). Kind of series: Inhibition of thrombin at < 2.5 uM. In outline:
as §1

Series [3] concerns the target T2, Urokinase-type plasminogen activator (Homo sapiens, UniProt P00749). Description: Inhibition of human LMW urokinase. In outline:
as §1

Series [4] in a line: Inhibition of chymotrypsin. In outline: as §1
The target in series [5] is T2, Urokinase-type plasminogen activator. Description: Inhibition of human LMW urokinase at < 2.5 uM. In outline: as §1
A further series addresses Coagulation factor XI (Homo sapiens, UniProt P03951). Description: Inhibition of factor 11a. In outline: as §1
Series [6] concerns the target T3, Tissue-type plasminogen activator (Homo sapiens, UniProt P00750). Description: Inhibition of human tissue plasminogen activator at < 2.5 uM. A digest of the protocol:
as §1
Target sequence in this assay (P00750 36-562 limits assumed): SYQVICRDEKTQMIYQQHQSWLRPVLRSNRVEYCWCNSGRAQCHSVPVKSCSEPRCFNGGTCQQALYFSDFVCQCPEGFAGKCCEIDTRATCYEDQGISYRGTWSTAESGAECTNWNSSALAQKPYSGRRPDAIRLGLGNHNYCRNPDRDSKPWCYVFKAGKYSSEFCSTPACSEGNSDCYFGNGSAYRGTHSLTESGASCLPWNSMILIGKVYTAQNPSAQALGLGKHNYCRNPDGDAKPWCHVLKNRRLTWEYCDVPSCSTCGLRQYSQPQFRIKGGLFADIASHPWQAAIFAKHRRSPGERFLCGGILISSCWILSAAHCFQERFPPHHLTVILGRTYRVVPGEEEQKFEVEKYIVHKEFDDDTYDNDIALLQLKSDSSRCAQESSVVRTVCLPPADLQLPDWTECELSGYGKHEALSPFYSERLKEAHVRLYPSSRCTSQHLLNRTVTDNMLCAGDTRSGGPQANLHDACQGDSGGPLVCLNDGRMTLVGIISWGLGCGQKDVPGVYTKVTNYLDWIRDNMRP

Series [7] can be described thus: Toxicity in Thamnocephalus platyurus after 24 hrs by acute toxicity assay. In kind it is organism-based. To be noted: in vivo. A digest of the protocol: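 Thamnocephalus platyurus instar II–III larvae hatched from cysts were exposed in multiwell plates for 24 h to six concentrations from 0.1 to 100 µM of highly purified compound, with 20–30 animals per concentration. LC50 was obtained by nonlinear regression.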

Series [8] in a line: Inhibition of trypsin. In outline: as §1
Series [9] can be described thus: Inhibition of human kallikrein. In outline: as §1
Series [10] has as its target T3, Tissue-type plasminogen activator. Description: Inhibition of human tissue plasminogen activator. A digest of the protocol:
as §1
Target sequence in this assay (P00750 whole entry): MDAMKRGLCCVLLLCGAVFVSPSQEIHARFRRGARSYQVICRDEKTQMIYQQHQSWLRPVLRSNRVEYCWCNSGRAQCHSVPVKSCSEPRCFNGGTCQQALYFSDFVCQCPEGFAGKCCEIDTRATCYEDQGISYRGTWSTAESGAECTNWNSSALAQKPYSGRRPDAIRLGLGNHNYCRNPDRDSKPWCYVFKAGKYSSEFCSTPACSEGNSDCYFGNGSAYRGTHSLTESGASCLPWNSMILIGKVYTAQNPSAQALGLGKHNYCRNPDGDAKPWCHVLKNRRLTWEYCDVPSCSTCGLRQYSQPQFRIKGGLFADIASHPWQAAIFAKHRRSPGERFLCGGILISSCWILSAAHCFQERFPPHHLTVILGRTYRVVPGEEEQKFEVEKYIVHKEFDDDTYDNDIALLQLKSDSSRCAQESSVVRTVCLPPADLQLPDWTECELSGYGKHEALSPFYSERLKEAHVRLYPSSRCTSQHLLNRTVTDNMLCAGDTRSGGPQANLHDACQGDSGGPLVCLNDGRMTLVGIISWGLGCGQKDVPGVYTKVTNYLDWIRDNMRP

Series [11] addresses T1, Prothrombin. Description: Inhibition of thrombin. A digest of the protocol: as §1
The target in the next series is Plasminogen (Homo sapiens, UniProt P00747). Description: Inhibition of plasmin. In outline:
as §1

Sequence of Plasminogen (P00747 97-580 limits assumed): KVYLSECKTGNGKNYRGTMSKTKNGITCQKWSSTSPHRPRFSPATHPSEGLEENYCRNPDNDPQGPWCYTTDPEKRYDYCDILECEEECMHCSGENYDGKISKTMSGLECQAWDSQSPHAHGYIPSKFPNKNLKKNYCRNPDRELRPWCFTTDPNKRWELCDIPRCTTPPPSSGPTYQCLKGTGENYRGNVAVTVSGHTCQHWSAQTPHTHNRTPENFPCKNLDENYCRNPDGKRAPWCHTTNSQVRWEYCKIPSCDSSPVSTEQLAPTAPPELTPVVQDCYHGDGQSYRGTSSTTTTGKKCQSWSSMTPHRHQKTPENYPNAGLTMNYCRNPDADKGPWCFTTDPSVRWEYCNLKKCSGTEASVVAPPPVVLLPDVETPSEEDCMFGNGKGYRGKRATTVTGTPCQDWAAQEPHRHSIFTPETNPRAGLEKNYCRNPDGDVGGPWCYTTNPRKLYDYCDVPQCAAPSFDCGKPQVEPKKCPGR
Sequence of Plasminogen (P00747 581-810 limits assumed): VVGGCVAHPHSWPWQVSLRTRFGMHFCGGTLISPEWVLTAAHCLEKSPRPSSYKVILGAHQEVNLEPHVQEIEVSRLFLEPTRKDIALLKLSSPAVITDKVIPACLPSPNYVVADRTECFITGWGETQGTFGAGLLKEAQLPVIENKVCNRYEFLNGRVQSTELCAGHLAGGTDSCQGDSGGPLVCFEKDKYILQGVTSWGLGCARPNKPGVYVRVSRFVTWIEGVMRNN
Sequence of Coagulation factor XI (P03951 19-387 limits assumed): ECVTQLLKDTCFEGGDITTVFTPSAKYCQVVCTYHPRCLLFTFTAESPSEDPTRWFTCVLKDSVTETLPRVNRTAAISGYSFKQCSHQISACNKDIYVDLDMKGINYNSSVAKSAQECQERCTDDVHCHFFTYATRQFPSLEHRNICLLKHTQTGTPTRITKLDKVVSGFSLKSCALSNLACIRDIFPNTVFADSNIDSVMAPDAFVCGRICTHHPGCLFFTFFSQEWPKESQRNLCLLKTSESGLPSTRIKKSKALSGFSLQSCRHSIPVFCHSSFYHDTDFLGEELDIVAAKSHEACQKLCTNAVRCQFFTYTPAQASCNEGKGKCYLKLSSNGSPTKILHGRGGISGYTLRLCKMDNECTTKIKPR
Sequence of Coagulation factor XI (P03951 388-625 limits assumed): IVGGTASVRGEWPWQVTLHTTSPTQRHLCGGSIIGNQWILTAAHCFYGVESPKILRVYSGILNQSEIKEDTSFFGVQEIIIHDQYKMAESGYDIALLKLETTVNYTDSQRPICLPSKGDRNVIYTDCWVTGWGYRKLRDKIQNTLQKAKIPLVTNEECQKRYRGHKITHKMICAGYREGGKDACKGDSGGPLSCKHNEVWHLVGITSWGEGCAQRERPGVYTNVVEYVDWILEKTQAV

By IC50 is commonly meant the concentration needed to halve the response being measured. Low values mean greater potency, high ones weaker potency. In turn, `CC(C)C[C@@H](NC(=O)[C@H](O)COS(=O)(=O)O)C(=O)N[C@@H]1C(=O)N[C@@H](CCCNC(=N)N)C(=O)N[C@H]2CC[C@@H](O)N(C2=O)[C@@H](CC(C)C)C(=O)N(C)[C@@H](Cc2ccc(O)cc2)C(=O)N[C@@H](C(C)C)C(=O)O[C@@H]1C` had an IC50 in [1] of 10 nM.
In general, LC50 refers to the concentration lethal to half of the exposed cells or organisms. A lower LC50 goes with greater toxicity. Take `CCCCCC(=O)N[C@@H](CCC(=O)O)C(=O)N[C@@H]1C(=O)N[C@@H](CCCNC(=N)N)C(=O)N[C@H]2CC[C@@H](O)N(C2=O)[C@@H](Cc2ccccc2)C(=O)N(C)[C@@H](Cc2ccc(O)cc2)C(=O)N[C@@H](C(C)C)C(=O)O[C@@H]1C` [CYANOPEPTOLIN 1020]: the inhibition entry (at Prothrombin [2]; in series [5]; in series [6]) was “inactive” throughout. Besides, the IC50 is over 605 µM in [3]; 1800 nM in series [4]; 3.9 nM at Coagulation factor XI; 0.67 nM in [8]; 4.5 nM in series [9]; over 2500 nM in series [10]. For the same compound, the figures for the half-maximal inhibitory concentration (IC50) against Prothrombin [11] and against Plasminogen were over 2500 nM and 490 nM, respectively. Moreover, the LC50 at 24 h in [7] is 8.8 µM.
